Measured values taken from ChEMBL document CHEMBL4513216, “Probing the Open Global Health Chemical Diversity Library for Multistage-Active Starting Points for Next-Generation Antimalarials” (ACS Infect Dis, 2020).

Assay: Toxicity liver stage against HepG2, at 10uM
Assay type: cell-based
Design: test concentration 10 uM, cell line HepG2-A16-CD81EGFP
Conditions: human, HepG2-A16-CD81EGFP cells; read-out: INHIBITION
How it was run: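 Uninfected HepG2-A16-CD81EGFP cells, 3 × 10^3 per well, 1536-well, plated on prespotted compound at 10 μM final, parasite-free screening media added to match infected plates; puromycin 10 μM positive, DMSO 0.5% negative; run in parallel with 48 h PbLuc assay at 37 °C, 5% CO2; viability by CellTiter-Glo luminescence, normalized to controls.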

SMILES | cytotoxicity at 10 µM [%]
O=C(C1CC1)N1C[C@@H](F)[C@@H](OCc2nc3ccccc3[nH]2)C1 | -0.0342
c1ccc(-c2cc(CC3(NCc4ncc[nH]4)COC3)no2)cc1 | 2.05
CC(=O)N1CCC(NC[C@H]2Cn3c(-c4ccccc4)cnc3CO2)CC1 | -5.04
Cc1ccc(CN2CC(O)CN(C(=O)C3CC3)CC2=O)cc1 (centres undefined) | -2.12
O=c1c(S(=O)(=O)N2CCCC2)cccn1Cc1c(F)cccc1Cl | 0.814
Cc1nn(C)c2nc3c(c(C(=O)/N=c4\[nH]nc(C(C)C)s4)c12)CCC3 | -2.25
Cn1c(=O)[nH]c(=O)c2c1nc1n2CC(c2ccc(Cl)cc2)O1 (centres undefined) | -176
Cc1ccc(F)c(-n2nnc(C(=O)O)c2-c2ccncc2)c1 | -4.89
CCOc1ccc(NC(C)=O)cc1S(=O)(=O)Nc1ccon1 | -10.8
Cc1nc(NCC2CCOCC2)cc(C2CCN2S(C)(=O)=O)n1 (centres undefined) | 2.58
O=C(O)c1ccccc1CN1CCCC(Cc2ccn[nH]2)C1 (centres undefined) | 2.79
Cc1cccc2nc(CN3CCC(Cn4ccnn4)CC3)cc(=O)n12 | 2.62
C[S+]([O-])c1nncn1CC(=O)c1cccc(C(F)(F)F)c1 (centres undefined) | -0.661
Cc1cnc(C(=O)NCC(c2ccc(C)o2)N2CCOCC2)cn1 (centres undefined) | -7.2
Cc1cn2nc(N3CCn4c(nnc4C(C)C)C3)sc2n1 | 5.73
CCN(C(=O)CCc1ccc2c(c1)OCO2)C1CC(=O)NC1=O (centres undefined) | -3.88
Cc1oc(C(=O)O)cc1S(=O)(=O)Nc1c(F)cccc1-n1cccn1 | -3.45
COc1ccnc(N2CCN(C(=O)c3csc(C(C)C)n3)CC2)n1 | -1.82
Cc1ccc(CC(=O)N2CCOC(c3nc(C(C)(C)C)n[nH]3)C2)cn1 (centres undefined) | -5.96
c1cncc(N2CCCn3nnc(CN4CCOCC4)c3C2)c1 | 2.46
CO[C@H]1CCN(S(=O)(=O)c2cccs2)[C@H]1Cc1ccncc1 | -75
CN(C)C(=O)[C@H]1C[C@H]2OCC[C@H]2N(Cc2ccccn2)C1 | -75.5

SMILES | cytotoxicity at 10 µM [%]
CC1=N[C@@]2(CC[C@@H]3CN(S(=O)(=O)N(C)C)C[C@@H]32)C(=O)N1CC(C)C | 3.16
CC(C)N[C@@H]1CC[C@@H]1NC(=O)c1ccccc1OC(F)(F)C(F)F | 1.77
Cc1cc(C2CCCN2Cc2ccc(C(=O)Nc3nccs3)cc2)on1 (centres undefined) | -6.03
CC(C)c1nccc(CN2CCCC(O)(CN(C)C)C2)n1 (centres undefined) | 2.89
COc1cccc(CC2CN(C(=O)c3ccnn3C)CCO2)c1 (centres undefined) | 0.769
Cc1c(CN2CCCC(C(=O)c3ccccc3)C2)cc(C#N)n1C (centres undefined) | -6.63
CCN1CCC(N2CCN(C)C3(CCC(=O)N(CCOC)CC3)C2)CC1 (centres undefined) | -0.724
CC(C)CN1CCCn2nc(CNC(=O)CCCc3cn[nH]c3)cc2C1 | -6.36
CCCOCCN1CCC2(CC1)CC(c1ccccc1)C(=O)N2C (centres undefined) | 38.1
Cc1cc(C)cc(C(=O)Nc2cn[nH]c2)c1 | -6.57
COc1c(CNCc2ccc(N3CCCC3)nc2)c(C(C)C)nn1C | -11.5
Cc1nc(C)n(CC2CCCN2Cc2nc(-c3ccoc3)no2)n1 (centres undefined) | -8.48
Cc1ncccc1CNCC1CCCN1c1cccnn1 (centres undefined) | -14.2
Cc1cc(F)ccc1CNCc1cccc(C(=O)N2CCCC2)c1 | -10.8
COc1ccccc1CC(=O)NS(=O)(=O)c1cncc(Br)c1 | -12.7
COc1cccc(C(=O)N2CCCCC2CNC(N)=O)c1 (centres undefined) | -7.03
CCOc1ccc(C#N)cc1NCC(=O)Nc1cc(C)no1 | -6.67
c1ccc(CNc2cc(C3CCCNC3)ccn2)nc1 (centres undefined) | -0.565
Cc1c(NC(=O)CN2CCN(C3CCCC3)C(=O)C2)cnn1C | 5.25
O=C(c1ccoc1)N1CCC(NCc2ccccc2Cl)CC1 | 3.95
CNC(=O)CN1CCC12CCN(C(=O)Cc1ccccc1)C2 (centres undefined) | -75.4
COCCNC(=O)C1CN(Cc2cccc(C)n2)Cc2ccnn2C1 (centres undefined) | -79.2
